Experimental findings from ChEMBL document CHEMBL1177669, “Synthesis and biological study of 3-(phenylsulfonyl)thieno[2,3-e][1,2,3]triazolo[1,5-a]pyrimidines as potent and selective serotonin 5-HT6 receptor antagonists” (Bioorg Med Chem, 2010) are described below.

The assay deals with 5-hydroxytryptamine receptor 6 (Homo sapiens, UniProt P50406). The assay is described as follows: Antagonist activity at human recombinant 5HT6 receptor expressed in HEK293 cells assessed as inhibition of serotonin-induced cAMP production. It counts as functional, cell-based. The procedure, abridged: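 HEK293 cells stably expressing recombinant human 5-HT6R, stimulated with serotonin. cAMP from adenylyl cyclase measured by LANCE. Compounds screened at 5 and 10 μM. IC50 determined for compounds giving more than 50% inhibition of cAMP synthesis at 5 μM.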
(In general: Changes in cAMP serve as a functional read-out for many G protein-coupled receptors.)

Sequence of 5-hydroxytryptamine receptor 6 (P50406 whole entry): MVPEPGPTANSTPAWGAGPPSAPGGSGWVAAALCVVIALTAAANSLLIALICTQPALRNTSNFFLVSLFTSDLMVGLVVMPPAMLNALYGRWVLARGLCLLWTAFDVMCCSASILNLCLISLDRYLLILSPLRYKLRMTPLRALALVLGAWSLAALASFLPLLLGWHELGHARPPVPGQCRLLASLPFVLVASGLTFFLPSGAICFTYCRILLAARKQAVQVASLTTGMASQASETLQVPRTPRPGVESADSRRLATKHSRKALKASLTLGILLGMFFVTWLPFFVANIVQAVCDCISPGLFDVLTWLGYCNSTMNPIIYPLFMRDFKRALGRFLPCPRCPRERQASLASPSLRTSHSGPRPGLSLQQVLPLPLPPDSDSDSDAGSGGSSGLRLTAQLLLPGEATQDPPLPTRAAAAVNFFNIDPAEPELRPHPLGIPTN

Consider `CCCCNc1nc2c(S(=O)(=O)c3cccc(Cl)c3)nnn2c2ccsc12`, for which the IC50 – broadly, the concentration at which inhibition is half-maximal – stood at 60 nM. `CC1CCCN(c2nc3c(S(=O)(=O)c4cccc(Cl)c4)nnn3c3ccsc23)C1` (stereo not drawn): the IC50 worked out at 2000 nM.

Take `COc1ccccc1CNc1nc2c(S(=O)(=O)c3cccc(Cl)c3)nnn2c2ccsc12`: the IC50 was 780 nM. As to `COc1ccccc1CNc1nc2c(S(=O)(=O)c3ccc(Br)cc3)nnn2c2ccsc12`, the IC50 was found to be 930 nM. As for `O=S(=O)(c1cccc(Cl)c1)c1nnn2c1nc(NCCc1ccccc1)c1sccc12`, the 50% inhibitory concentration (IC50) turned out to be 820 nM. As to `Cc1ccc(S(=O)(=O)c2nnn3c2nc(NCc2ccccc2)c2sccc23)cc1`, the IC50 turned out to be 260 nM.

Consider `CC(C)c1ccc(S(=O)(=O)c2nnn3c2nc(NCc2ccccc2Cl)c2sccc23)cc1`, for which the IC50 turned out to be 1830 nM.

Take `Cc1ccc(S(=O)(=O)c2nnn3c2nc(NCc2ccccc2Cl)c2sccc23)cc1C`: the IC50 came out at 600 nM. Turning to `COCCCNc1nc2c(S(=O)(=O)c3ccc(C)c(C)c3)nnn2c2ccsc12`, the IC50 was 2380 nM. `CCc1ccc(S(=O)(=O)c2nnn3c2nc(NCCc2ccccc2)c2sccc23)cc1`: the IC50 is 1050 nM. In the case of `Cc1ccc(C)c(Nc2nc3c(S(=O)(=O)c4cccc(Cl)c4)nnn3c3ccsc23)c1`, the IC50 was 740 nM.

On to `CCN(Cc1ccccc1)c1nc2c(S(=O)(=O)c3cccc(Cl)c3)nnn2c2ccsc12`, for which the half-inhibitory concentration (IC50) amounted to 540 nM. To `COc1ccccc1CNc1nc2c(S(=O)(=O)c3ccc(C)cc3)nnn2c2ccsc12` belongs 580 nM. To `O=S(=O)(c1ccccc1)c1nnn2c1nc(NCc1ccc3c(c1)OCO3)c1sccc12` belongs 290 nM; to `Nc1nc2c(S(=O)(=O)c3ccc(Br)cc3)nnn2c2ccsc12`, 610 nM.

On to `CN(Cc1ccccc1)c1nc2c(S(=O)(=O)c3ccc(Cl)cc3)nnn2c2ccsc12`, for which the half-inhibitory concentration (IC50) was 1190 nM. For the compound `O=S(=O)(c1ccccc1)c1nnn2c1nc(NCc1ccc(Cl)cc1)c1sccc12`, the IC50 stood at 1170 nM. As to `COCCCNc1nc2c(S(=O)(=O)c3ccc(Cl)cc3)nnn2c2ccsc12`, the IC50 is over 5000 nM.

Turning to `O=S(=O)(c1ccccc1)c1nnn2c1nc(NCCc1ccccc1)c1sccc12`, the IC50 stood at 1160 nM. `CC(C)Nc1nc2c(S(=O)(=O)c3ccc(Cl)cc3)nnn2c2ccsc12`: the 50% inhibitory concentration (IC50) came to 1200 nM. Next, `Cc1ccc(Nc2nc3c(S(=O)(=O)c4ccc(C(C)C)cc4)nnn3c3ccsc23)cc1C`: 1110 nM; `CC1CCN(c2nc3c(S(=O)(=O)c4cccc(Cl)c4)nnn3c3ccsc23)CC1`: 1120 nM; `Cc1ccc(C)c(S(=O)(=O)c2nnn3c2nc(NCCc2ccccc2)c2sccc23)c1`: 670 nM. Turning to `Cc1ccc(S(=O)(=O)c2nnn3c2nc(NCCC(C)C)c2sccc23)cc1`, the IC50 stood at 580 nM. With `Cc1ccc(S(=O)(=O)c2nnn3c2nc(NC(C)c2ccccc2)c2sccc23)cc1` (stereo not drawn), the IC50 stood at 180 nM.

As to `CCCCNc1nc2c(S(=O)(=O)c3ccc(C(C)C)cc3)nnn2c2ccsc12`, the IC50 was over 5000 nM. To `Cc1ccc(C)c(S(=O)(=O)c2nnn3c2nc(NC(C)c2ccccc2)c2sccc23)c1` (stereo not drawn) belongs 170 nM. `O=S(=O)(c1ccc(Cl)cc1)c1nnn2c1nc(NCc1ccco1)c1sccc12`: the IC50 is 410 nM. As for `Cc1ccc(S(=O)(=O)c2nnn3c2nc(NC2CCCCCC2)c2sccc23)cc1C`, the IC50 is 350 nM. On to `Cc1ccc(S(=O)(=O)c2nnn3c2nc(Nc2cccc(F)c2)c2sccc23)cc1`, for which the IC50 was 3810 nM. To `Cc1ccc(C)c(S(=O)(=O)c2nnn3c2nc(NCCCc2ccccc2)c2sccc23)c1` belongs 1220 nM.

Regarding `Cc1ccc(S(=O)(=O)c2nnn3c2nc(Nc2cccc(C)c2)c2sccc23)cc1`, the IC50 stood at 5220 nM. With `O=S(=O)(c1cccc(Cl)c1)c1nnn2c1nc(Nc1ccccc1)c1sccc12`, the IC50 came out at 920 nM. Consider `Cc1ccc(S(=O)(=O)c2nnn3c2nc(NCc2ccco2)c2sccc23)cc1`, for which the 50% inhibitory concentration (IC50) is 500 nM. For `Cc1ccc(C)c(S(=O)(=O)c2nnn3c2nc(NCCC(C)C)c2sccc23)c1`, the IC50 amounted to 860 nM. To `Cc1ccc(C)c(S(=O)(=O)c2nnn3c2nc(NCc2cccs2)c2sccc23)c1` belongs 710 nM. Consider `CC(C)Nc1nc2c(S(=O)(=O)c3cccc(Cl)c3)nnn2c2ccsc12`, for which the IC50 turned out to be 470 nM. Consider `COc1cccc(CNc2nc3c(S(=O)(=O)c4ccccc4)nnn3c3ccsc23)c1`, for which the IC50 is 1370 nM.

As for `CC(Cc1ccccc1)Nc1nc2c(S(=O)(=O)c3ccccc3)nnn2c2ccsc12` (stereo not drawn), the IC50 is 1080 nM.

As to `O=S(=O)(c1cccc(Cl)c1)c1nnn2c1nc(N1CCOCC1)c1sccc12`, the IC50 amounted to 1040 nM.

Consider `Cc1ccc(S(=O)(=O)c2nnn3c2nc(NCc2ccco2)c2sccc23)cc1C`, for which the IC50 amounted to 770 nM.

In the case of `Cc1ccc(S(=O)(=O)c2nnn3c2nc(NCc2ccc(F)cc2)c2sccc23)cc1`, the IC50 was 740 nM. As for `CCCCNc1nc2c(S(=O)(=O)c3ccccc3)nnn2c2ccsc12`, the IC50 stood at 69 nM. Turning to `COCCNc1nc2c(S(=O)(=O)c3ccccc3)nnn2c2ccsc12`, the IC50 was determined as 190 nM. As for `COc1cccc(Nc2nc3c(S(=O)(=O)c4ccc(C(C)C)cc4)nnn3c3ccsc23)c1`, the IC50 is 900 nM. Turning to `Cc1ccc(C)c(Nc2nc3c(S(=O)(=O)c4ccc(Br)cc4)nnn3c3ccsc23)c1`, the IC50 was 2010 nM. On to `CC1CCCN(c2nc3c(S(=O)(=O)c4ccccc4)nnn3c3ccsc23)C1` (stereo not drawn), for which the IC50 turned out to be 2030 nM. To `COCCNc1nc2c(S(=O)(=O)c3ccc(C(C)C)cc3)nnn2c2ccsc12` belongs over 5000 nM. With `Cc1cccc(Nc2nc3c(S(=O)(=O)c4ccc(Cl)cc4)nnn3c3ccsc23)c1C`, the IC50 came to 800 nM. Consider `O=S(=O)(c1ccc(Cl)cc1)c1nnn2c1nc(NC1CCCCC1)c1sccc12`, for which the IC50 was found to be 960 nM.

Turning to `CN(C)CCN(C)c1nc2c(S(=O)(=O)c3cccc(Cl)c3)nnn2c2ccsc12`, the IC50 was found to be 780 nM. Take `CCc1ccc(S(=O)(=O)c2nnn3c2nc(NC(C)C)c2sccc23)cc1`: the IC50 came to 1600 nM.

In the case of `Cc1ccc(S(=O)(=O)c2nnn3c2nc(NCc2cccs2)c2sccc23)cc1C`, the IC50 amounted to 90 nM.

For the compound `NC(=O)C1CCN(c2nc3c(S(=O)(=O)c4ccccc4)nnn3c3ccsc23)CC1`, the IC50 stood at 1990 nM. For the compound `Cc1ccc(C)c(S(=O)(=O)c2nnn3c2nc(N2CCOCC2)c2sccc23)c1`, the half-inhibitory concentration (IC50) was 1930 nM.

For `O=S(=O)(c1ccccc1)c1nnn2c1nc(NC1CCCCCC1)c1sccc12`, the half-maximal inhibitory concentration (IC50) amounted to 170 nM. As for `O=S(=O)(c1cccc(Cl)c1)c1nnn2c1nc(NC1CCCCCC1)c1sccc12`, the IC50 amounted to 140 nM. For `O=S(=O)(c1ccccc1)c1nnn2c1nc(NCc1ccccc1Cl)c1sccc12`, the IC50 was 32 nM. Consider `CCc1ccc(S(=O)(=O)c2nnn3c2nc(N(CC)CC)c2sccc23)cc1`, for which the IC50 is 1900 nM.

As to `Cc1ccc(S(=O)(=O)c2nnn3c2nc(NCCc2ccccc2)c2sccc23)cc1`, the IC50 was 960 nM.

With `CN(Cc1ccccc1)c1nc2c(S(=O)(=O)c3ccc(Br)cc3)nnn2c2ccsc12`, the IC50 was found to be 1950 nM.

As for `O=S(=O)(c1ccccc1)c1nnn2c1nc(Nc1cccc(C(F)(F)F)c1)c1sccc12`, the IC50 was 820 nM. To `Cc1ccc(S(=O)(=O)c2nnn3c2nc(NCc2ccc4c(c2)OCO4)c2sccc23)cc1` belongs 1250 nM; to `CC(C)CCNc1nc2c(S(=O)(=O)c3ccc(C(C)C)cc3)nnn2c2ccsc12`, over 5000 nM; to `COCCCNc1nc2c(S(=O)(=O)c3ccc(Br)cc3)nnn2c2ccsc12`, over 5000 nM. Next, `O=S(=O)(c1ccccc1)c1nnn2c1nc(Nc1nc3ccccc3s1)c1sccc12`: over 5000 nM; `COCCNc1nc2c(S(=O)(=O)c3ccc(C)cc3)nnn2c2ccsc12`: 1490 nM.

As to `COCCCNc1nc2c(S(=O)(=O)c3cccc(Cl)c3)nnn2c2ccsc12`, the IC50 stood at 150 nM. For the compound `COc1ccccc1Nc1nc2c(S(=O)(=O)c3ccc(Cl)cc3)nnn2c2ccsc12`, the IC50 turned out to be 1150 nM. For `CCN(CC)c1nc2c(S(=O)(=O)c3cccc(Cl)c3)nnn2c2ccsc12`, the IC50 is 1220 nM.

Consider `Cc1ccc(S(=O)(=O)c2nnn3c2nc(Nc2cccc(C)c2C)c2sccc23)cc1`, for which the IC50 is 590 nM. As for `CCN(Cc1ccccc1)c1nc2c(S(=O)(=O)c3ccc(C)cc3)nnn2c2ccsc12`, the IC50 was 300 nM. Regarding `Cc1ccc(S(=O)(=O)c2nnn3c2nc(NCCC(C)C)c2sccc23)cc1C`, the IC50 stood at 46 nM. Regarding `COc1ccccc1CNc1nc2c(S(=O)(=O)c3ccc(C)c(C)c3)nnn2c2ccsc12`, the IC50 was found to be 470 nM. Next, `Cc1ccc(S(=O)(=O)c2nnn3c2nc(NC(C)C)c2sccc23)cc1C`: 750 nM. Next, `COc1cccc(CNc2nc3c(S(=O)(=O)c4ccc(C)cc4)nnn3c3ccsc23)c1`: 2210 nM; `CC(Nc1nc2c(S(=O)(=O)c3ccccc3)nnn2c2ccsc12)c1ccccc1` (stereo not drawn): 37 nM. As for `Cc1ccc(S(=O)(=O)c2nnn3c2nc(NCC2CCCO2)c2sccc23)cc1` (stereo not drawn), the IC50 is 250 nM.

Consider `O=S(=O)(c1cccc(Cl)c1)c1nnn2c1nc(NC1CCCCC1)c1sccc12`, for which the IC50 worked out at 69 nM. Take `Cc1ccc(S(=O)(=O)c2nnn3c2nc(NC2CCCCC2)c2sccc23)cc1C`: the IC50 stood at 820 nM.

Turning to `Nc1nc2c(S(=O)(=O)c3cccc(Cl)c3)nnn2c2ccsc12`, the IC50 came out at 690 nM. Consider `O=S(=O)(c1ccccc1)c1nnn2c1nc(Nc1ccc(F)cc1)c1sccc12`, for which the IC50 came to 600 nM.

Regarding `Cc1cc(Cl)cc(Nc2nc3c(S(=O)(=O)c4ccc(C)c(C)c4)nnn3c3ccsc23)c1`, the IC50 came out at 2260 nM. For the compound `COCCCNc1nc2c(S(=O)(=O)c3cc(C)ccc3C)nnn2c2ccsc12`, the IC50 was found to be 1290 nM. As to `Cc1ccc(S(=O)(=O)c2nnn3c2nc(N(C)Cc2ccccc2)c2sccc23)cc1C`, the IC50 stood at 1330 nM. Next, `COCCNc1nc2c(S(=O)(=O)c3cc(C)ccc3C)nnn2c2ccsc12`: 860 nM; `COCCCNc1nc2c(S(=O)(=O)c3ccccc3)nnn2c2ccsc12`: 260 nM; `O=S(=O)(c1cccc(Cl)c1)c1nnn2c1nc(Nc1cccc(C(F)(F)F)c1)c1sccc12`: 1070 nM.
